What was measured:
Assay type in all cases: functional
Sonchus arvensis = experiment: Phytotoxicity against Sonchus arvensis at 1 mg/ml by leaf disk puncture assay
Summary of the method: (§1)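 Leaf disks wounded centrally with a needle, kept on moistened filter paper in closed boxes. Compound dissolved in MeOH, diluted with distilled water to 1 mg/mL final (2% v/v MeOH; MeOH-only control); 10 μL drop applied at the wound. Incubated 48 h under cycles of 8 h dark at 20 °C and 16 h light at 24 °C; necrotic area then measured.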

Cirsium arvense = experiment: Phytotoxicity against Cirsium arvense at 1 mg/ml by leaf disk puncture assay; summary of the method: as §1
Colpoda steinii = experiment: Phytotoxicity against Colpoda stenii at 0.05 mg/ml after 3 hrs; conditions: Colpoda steini, in the assay text read “Zootoxicity” for “Phytotoxicity”
Summary of the method: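 Dried Colpoda steinii culture (~5000 cells per mL) revived in Lozina-Lozinskogo medium, 24 h at 25 °C. Compound in 4% EtOH mixed 1:1 v/v with the suspension, 0.05 mg/mL final; 4% EtOH control. Immobile cells (%) counted over 3–180 min. Full immobilisation within 3 min scored as strong toxicity; loss of motility at ≥180 min scored as medium.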

Row | SMILES | Activity (Sonchus arvensis) | Activity (Cirsium arvense) | Activity (Colpoda steinii)
1 | CCC[C@H]1OC(=O)CC[C@@H](O)/C=C/[C@H](O)[C@@H]1O | Not toxic | Not toxic | –
2 | C[C@@H]1OC(=O)CC[C@H](O)/C=C/[C@@H]2O[C@H]12 | Not toxic | Not toxic | –
3 | C[C@@H]1CC[C@@H](O)/C=C/C=C\C(=O)O1 | Not toxic | Not toxic | –
4 | CCC[C@H]1OC(=O)CCC/C=C/C(=O)[C@@H]1O | Toxic | Toxic | Not toxic
5 | C[C@@H]1C[C@H](O)/C=C/[C@@H](O)CCC(=O)O1 | Not toxic | Not toxic | Not toxic
6 | C[C@@H]1C/C=C/[C@@H](O)CCCC(=O)O1 | Not toxic | Not toxic | –

— ChEMBL document CHEMBL1142410, “Stagonolides B-F, nonenolides produced by Stagonospora cirsii, a potential mycoherbicide of Cirsium arvense” (J Nat Prod, 2008)
